SR-BI DiI inh: blocks mouse SR-BI lipid uptake from DiI-HDL. Q61009. ldlA[mSR-BI] CHO cells, DiI-HDL uptake fluorescence, 3 h. inhibition, % at 12.5 µM. 320,000 compounds, 0.96% hits;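 active means mean replicate inhibition of at least 70% and a set share of replicates each scoring 70 or more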;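 further: 0% = median of neutral control wells and 100% = median of positive control wells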
SR-BI DiI-HDL act: activators of SR-BI mediated HDL lipid uptake; CHO ldlA[mSR-BI] cells, DiI-HDL uptake fluorescence, 3 h; 100 = double the neutral-control signal; activation, % at 12.5 µM; 320,000 compounds, 0.096% hits;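 active means mean replicate activation of at least 60% and every replicate at or above 60%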;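 further: 0% = median plate neutral-control signal and 100% = twice that signal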
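material = CHO ldlA[mSR-BI] cells | medium = Ham's F12 with 0.5% BSA, HEPES 25 mM, pH 7.4 | reagent = fluorescent DiI-HDL, 10 µg/mL final | compound dosing = single-point compound dose | incubation = 3 h, 37 °C | measured by = bottom-read fluorescence, 550/595 nm | measure = HDL uptake via cellular fluorescence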
NSD2 HMT inh: inhibitors of human histone methyltransferase NSD2; O96028; NSD2 peptide methylation, AlphaScreen, 120 min; inhibition, % at 12.5 µM; 310,000 compounds, 0.54% hits; AID 743445; in the data active means inhibition above about 50%
Target sequence (O96028 whole entry, looked up): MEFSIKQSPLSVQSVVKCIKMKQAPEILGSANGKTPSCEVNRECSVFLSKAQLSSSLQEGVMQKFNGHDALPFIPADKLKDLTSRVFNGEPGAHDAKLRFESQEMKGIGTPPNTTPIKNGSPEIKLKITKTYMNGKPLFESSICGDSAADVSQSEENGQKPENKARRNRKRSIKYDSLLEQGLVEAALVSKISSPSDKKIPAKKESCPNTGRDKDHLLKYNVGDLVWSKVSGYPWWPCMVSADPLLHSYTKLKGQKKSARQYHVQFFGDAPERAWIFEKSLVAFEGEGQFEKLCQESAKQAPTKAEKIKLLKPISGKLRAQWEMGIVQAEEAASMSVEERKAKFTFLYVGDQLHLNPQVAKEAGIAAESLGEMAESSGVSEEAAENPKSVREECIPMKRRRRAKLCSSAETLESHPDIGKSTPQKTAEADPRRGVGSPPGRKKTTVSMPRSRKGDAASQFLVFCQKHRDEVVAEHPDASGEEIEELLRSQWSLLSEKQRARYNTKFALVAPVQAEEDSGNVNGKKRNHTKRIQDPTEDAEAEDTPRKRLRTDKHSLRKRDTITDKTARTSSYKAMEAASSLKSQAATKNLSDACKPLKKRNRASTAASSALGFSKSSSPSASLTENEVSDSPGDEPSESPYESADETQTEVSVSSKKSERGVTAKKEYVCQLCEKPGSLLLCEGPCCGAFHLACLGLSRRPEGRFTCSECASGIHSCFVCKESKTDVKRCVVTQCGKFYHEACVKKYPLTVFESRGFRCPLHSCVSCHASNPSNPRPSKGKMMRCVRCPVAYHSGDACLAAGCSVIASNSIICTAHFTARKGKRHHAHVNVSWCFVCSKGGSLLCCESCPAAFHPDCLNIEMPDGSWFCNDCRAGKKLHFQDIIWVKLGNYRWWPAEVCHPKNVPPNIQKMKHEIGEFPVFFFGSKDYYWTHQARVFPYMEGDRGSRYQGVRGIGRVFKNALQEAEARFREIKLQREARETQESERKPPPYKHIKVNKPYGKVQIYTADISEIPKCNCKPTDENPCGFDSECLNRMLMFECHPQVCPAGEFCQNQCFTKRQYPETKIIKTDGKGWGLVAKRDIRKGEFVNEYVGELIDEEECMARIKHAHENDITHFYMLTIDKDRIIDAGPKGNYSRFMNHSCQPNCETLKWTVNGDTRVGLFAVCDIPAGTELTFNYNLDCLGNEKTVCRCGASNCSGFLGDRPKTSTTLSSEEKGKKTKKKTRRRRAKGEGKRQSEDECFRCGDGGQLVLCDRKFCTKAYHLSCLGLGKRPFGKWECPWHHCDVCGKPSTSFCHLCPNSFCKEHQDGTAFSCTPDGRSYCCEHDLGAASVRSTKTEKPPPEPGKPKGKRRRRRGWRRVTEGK
ARNT TACC3 PPI: ARNT/TACC3 interaction disruption. AID 623870. Q9Y6A5. 390,000 compounds, 0.66% hits. inhibition, % at 9.99 µM. AlphaScreen His-ARNT PAS-B/GST-TACC3 binding, luminescence; TACC3 fragment carries E629A point mutation;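 active means mean inhibition of replicates at least 50% and at least half of replicates each reaching 50%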;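 further: 0% = complete ARNT plus TACC3 wells and 100% = ARNT alone without TACC3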
sPLA2-III inh: Inhibits HGIII-sPLA2 liposome hydrolysis, primary screen; inhibition, % at 12.2 µM; 370,000 compounds, 0.56% hits; QFRET BODIPY PC-A2 liposome hydrolysis, fluorescence;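 active means inhibition above mean plus 3 SD of compounds lying within the high and low control bounds, cut at about 19% in these data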;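 further: 0% = median of test compound wells and 100% = no enzyme DMSO wells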
Xi reactivation: activators of X-chromosome reactivation in mouse fibroblasts | XiGFP mouse fibroblasts, % GFP-positive cells imaging, 3 d; cells co-treated with 5-aza-dC sensitizer; scaled so ellipticine positive control = 100% | 360,000 compounds, 0.055% hits | activation, % at 7.58 µM;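 active means mean normalized replicate activation at least 10% and every replicate at or above 10%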;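 further: 0% = median of on-plate neutral control wells and 100% = ellipticine 6 µM median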
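Material: XiGFP fibroblasts, SV40-immortalized. Buffer or medium: DMEM plus 5-aza-dC sensitizer. Compound: single concentration per compound, delivered by pin transfer. Times: 3 days compound exposure. Controls: ellipticine 6 µM.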
Active calls of the source: *; · = not tested or not shown. The list is not random: actives were taken first. Their share in the collection is about 2%.

SMILES	SR-BI DiI inh	SR-BI DiI-HDL act	NSD2 HMT inh	ARNT TACC3 PPI	sPLA2-III inh	Xi reactivation
CC(=O)c1c(C)[nH]c(C(=O)CSc2nnc(-c3cccs3)n2Cc2ccccc2)c1C	47	-47	-1	-3	-21	·
Cc1ccc(CN2C(=O)CCC2(C)c2nnnn2-c2c(C)cccc2C)cc1 (centres undefined)	·	·	·	·	3	0
CCCc1ccccc1OCCNC(C)=O	-17	17	-3	-15	6	·
CCc1ccc(OCC(=O)NC2CC(C)(C)NC(C)(C)C2)cc1	-12	12	-6	7	6	0
CCOc1ccc(CCNC(=O)C2CCN(c3nn4c(=O)cc(C)nc4s3)CC2)cc1OCC	72*	-72	-1	4	5	·
CCCCOc1ccc(C(=O)Nc2cccc(-n3cnnn3)c2)cc1OC	75*	-75	0	-2	-9	0
O=C(CN1C(=O)/C(=C/c2ccco2)SC1=S)Nc1ccc(C(=O)O)c(O)c1	-15	15	135*	16	-17	0
COC(=O)C1=C(C(=O)c2ccccc2)C(c2ccc(OC)c(OC)c2)Nc2nnnn21 (centres undefined)	-10	10	2	-27	10	·
Cc1ccc(S(=O)(=O)Nc2nncs2)cc1	-15	15	·	-12	7	·
O=C(Nc1ccc2c(c1)[C@@H]1C[C@H](CC(=O)N3CCCCC3)O[C@@H](CO)[C@@H]1O2)NC1CCCC1	·	·	·	8	·	0
COCCCNC(=O)c1c(NC(=O)C2COc3ccccc3O2)sc2c1CCCC2 (centres undefined)	76*	-76	-1	·	5	·
COc1ccc(/C=C2\SC(=S)N(CCCC(=O)NNC(=O)c3ccccc3O)C2=O)cc1	110*	-110	1	-2	16	0
COc1cc2c(cc1OC)-c1cc(Nc3ccc(N(C)C)cc3)nc(=O)n1CC2	-27	27	16	45*	6	0
COC(=O)c1cc(NC(=O)c2c(C)noc2C)ccc1N1CCOCC1	-8	8	36	1	9	0
O=C(CN1C(=O)S/C(=C\c2ccc(Cl)cc2)C1=O)NNC(=O)c1ccccc1O	-19	19	-1	·	44*	1
CCCCNC(=O)c1ccc(CS(=O)(=O)c2cccc(C(F)(F)F)c2)o1	3	-3	·	-5	-9	·
CC(O)CN(CC(C)O)c1ccc2c(c1)Cc1cc([N+](=O)[O-])ccc1-2 (centres undefined)	89*	-89	1	10	-8	29*
CCOC(=O)C1CCN(S(=O)(=O)c2ccc(OCC(=O)OC)cc2)CC1	-6	6	-2	-3	1	·
CCOC(=O)c1cc(CC)sc1NC(=O)c1ccc2c(c1)OCCO2	71*	-71	-8	-11	-1	·
O=C(Nc1ccc([N+](=O)[O-])cn1)c1cc(-c2cccc(Cl)c2)nc2ccccc12	77*	-77	-3	-4	1	0
C[C@H](CO)N1C[C@H](C)[C@@H](CN(C)S(C)(=O)=O)Oc2c(NC(=O)Cc3ccccc3)cccc2C1=O	3	-3	·	-8	6	0
CC(C)(C)C(=O)Nc1ccc(C(=O)N/N=C/c2ccccc2OC(=O)c2ccccc2)cc1	122*	-122	1	1	-19	·
CCN1C[C@@H]2[C@@H]3C(=O)N(C)C(=O)[C@@H]3[C@](Cc3ccccc3)(C1=O)N2C(=O)c1ccccc1	-6	6	·	-2	6	0
Cc1c(NC(=O)Nc2ccc(Cl)c(Cl)c2)sc(=S)n1C	90*	-90	-1	-27	11	·
Cc1onc(-c2c(Cl)cccc2Cl)c1C(=O)Nn1cnnc1	-19	19	12	-19	-4	·
O=C(O)c1cccc(CSc2ncn[nH]2)c1	·	·	-3	-13	1	0
CC1=NN(C(=O)c2ccc(Br)cc2)C(O)(C(F)(F)OC(F)(F)F)C1 (centres undefined)	78*	-78	-2	-10	1	·
C=Cc1cccc(NC(=O)c2ccc(NC(=O)c3ccco3)cc2)c1	92*	-92	3	2	-7	0
O=C(N/N=C/c1c(O)n(-c2ccc(Cl)cn2)c(=O)c2ccccc12)C1CC1	15	-15	1	68*	17	0
